Screens (PubChem BioAssay)
Rows were chosen to be rich in hits. Some 1.8% of all compounds tested hit in one or more screens of this group.
M5 antag: human M5 muscarinic receptor antagonists, primary screen, CHO cells, Fluo-8 calcium fluorescence; Muscarinic acetylcholine receptor M5 (Homo sapiens), P08912; CHO-hM5 cells, ACh EC80; inhibition, % at 3 µM; 360,000 tested, 0.59% active; AID 624040, 2012;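 active means inhibition above a per-plate cutoff, the mean of that plate's test compounds plus 3 SD, cut at about 27% in these data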;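 further: 0% = acetylcholine EC80 with DMSO and 100% = DMSO without agonist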
Target sequence (P08912 whole entry, looked up): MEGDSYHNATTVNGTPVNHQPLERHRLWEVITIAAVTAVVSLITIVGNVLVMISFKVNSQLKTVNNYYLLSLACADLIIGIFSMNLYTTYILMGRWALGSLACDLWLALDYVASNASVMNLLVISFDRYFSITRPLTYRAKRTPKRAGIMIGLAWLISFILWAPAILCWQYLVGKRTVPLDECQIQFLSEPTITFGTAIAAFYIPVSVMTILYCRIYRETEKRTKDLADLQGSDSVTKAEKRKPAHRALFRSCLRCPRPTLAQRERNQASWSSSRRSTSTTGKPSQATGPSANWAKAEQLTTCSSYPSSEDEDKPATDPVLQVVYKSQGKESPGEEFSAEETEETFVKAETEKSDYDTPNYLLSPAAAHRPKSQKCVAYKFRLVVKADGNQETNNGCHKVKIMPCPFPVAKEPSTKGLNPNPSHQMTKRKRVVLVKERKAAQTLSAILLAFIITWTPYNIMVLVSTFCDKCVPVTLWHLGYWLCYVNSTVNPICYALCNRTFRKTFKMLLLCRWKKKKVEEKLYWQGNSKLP
M5 ag: human M5 muscarinic receptor agonists, primary screen, CHO-K1 cells, Fluo-8 calcium fluorescence. 360,000 tested, 0.19% active. activation, % at 3 µM. CHO-K1 hM5 cells; 0% DMSO wells, 100% maximal acetylcholine response. AID 624037, 2012;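 active means activation above the run's mean over test compounds plus 3 SD, cut at about 23% in these data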;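 further: signal is peak over basal fluorescence ratio across the kinetic read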
M4 antag: human M4 muscarinic receptor antagonists, primary screen, CHO cells, Fluo-8 calcium fluorescence. 360,000 tested, 0.73% active. CHO-hM4 cells, ACh EC80. inhibition, % at 3 µM. Muscarinic acetylcholine receptor M4 (Homo sapiens), P08173;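 active means inhibition above its plate's cutoff, the mean inhibition of sample wells plus 3 SD, cut at about 27% in these data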;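 further: 0% = acetylcholine EC80 with DMSO and 100% = DMSO without agonist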
CHRM4 agonist: human M4 muscarinic receptor agonists, primary screen, CHO-K1 cells, Fluo-8 calcium fluorescence; AID 624127, 2012; CHO-K1 hM4/Gqi5; vehicle 0%, full acetylcholine response 100%; 360,000 tested, 0.14% active; activation, % at 3 µM;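 active means activation above the run mean over all test wells plus 3 SD, cut at about 32% in these data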;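 further: peak over basal fluorescence ratio per well then scaled between controls; 0% = DMSO wells and 100% = acetylcholine at EC100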
M5 PAM: human M5 muscarinic receptor positive allosteric modulators, primary screen, CHO-K1 cells, Fluo-8 calcium fluorescence. activation, % at 3 µM. AID 624038, 2012. Muscarinic acetylcholine receptor M5 (Homo sapiens), P08912. 360,000 tested, 0.3% active. CHO-K1 hM5, ACh EC20 PAM; 0% = ACh EC20, 100% = ACh EC100;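 active means activation above the run cutoff, the mean activation of all test compounds plus 3 SD, cut at about 18% in these data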
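system = human M5 receptor in CHO-K1 cells | reagent = EC20 acetylcholine as agonist stimulus | compound dosing = single-point, 3 µM nominal | incubation = Fluo-8 loading 80 min at 37 °C plus 30 min room temperature | detection = Fluo-8 calcium dye fluorescence, kinetic read | benchmarks = low control EC20 acetylcholine (0%), high control EC100 acetylcholine (100%)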
CHRM4 PAM: human M4 muscarinic receptor positive allosteric modulators, primary screen, CHO-K1 cells, Fluo-8 calcium fluorescence; activation, % at 3 µM; CHO-K1 hM4/Gqi5, ACh EC20; 0% = ACh EC20, 100% = maximal ACh; 360,000 tested, 0.4% active; AID 624126, 2012;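 active means activation above its plate's cutoff, the mean activation of sample wells plus 3 SD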
The depositor's hits bear a star.

SMILES	M5 antag	M5 ag	M4 antag	CHRM4 agonist	M5 PAM	CHRM4 PAM
O=C(NCc1ccc(F)cc1F)[C@@H]1CCCN1C(=O)[C@@H]1CCCN1C(=O)c1cccs1	3	0	1	-1	-2	1
O=C(CNC(=O)c1nc[nH]c1C(=O)NCC(=O)OCc1ccccc1)OCc1ccccc1	21	6	17	22	-26	-8
Cc1ccccc1CC(=O)Nc1ccc2c(c1)c(=O)n(C)n2-c1cccs1	1	0	-2	3	-2	-10
CCC(C)NC(=O)CN1c2cccc3cccc(c23)S1(=O)=O (stereo not drawn)	0	0	-5	0	1	1
O=C(c1ccccc1)C1N=NCC1c1ccc(Cl)cc1 (stereo not drawn)	33*	27*	-3	1	-20	3
CC(C)(C)[C@H](NC(=O)c1ccc(N)c(Cl)c1)C(=O)N1CCC[C@H]1C(=O)N[C@H](C#N)CC(=O)O	12	0	-2	0	5	7
CC(C)CCn1nc(C(=O)OCC(=O)NC(C)c2ccccc2)c2ccccc2c1=O (stereo not drawn)	29*	-3	1	0	2	-1
CN(C)CC/C=C1\c2cc(F)ccc2CSc2ccccc21	98*	-2	97*	11	-18	-17
CCOC(=O)C(=N/O)/C(C)=N/NC(=O)C(=O)Nc1ccc(Cl)cc1	27*	4	6	13	-20	-9
CCOc1cc(C(=O)Nc2ccc(N3CCN(C(C)=O)CC3)cc2)cc(OCC)c1OCC	-8	4	-5	1	18*	1
CCOC(=O)c1cc(-c2ccc3c(c2)OCCO3)n[nH]1	-13	6	-17	-1	14	27*
CCOC(=O)C1(Cc2ccc(OC)cc2)CCN(S(C)(=O)=O)CC1	8	2	-5	1	-3	1
COC(=O)[C@H]1C[C@H](OC(=O)Nc2c(C)noc2C)[C@@]2(O)CN(S(=O)(=O)c3ccc(C)cc3)CC2[C@H]1C(=O)OC (stereo partly drawn)	-10	2	-13	0	-1	1
CC1=C/C(=C\C=C(C#N)C#N)N(C)c2ccccc21	17	43*	2	10	-13	-1
CCN(CC(=O)Nc1ccc(NC(C)=O)cc1)C(=O)CN1C(=O)NC(C)(c2ccc3ccccc3c2)C1=O (stereo not drawn)	-3	4	-8	1	5	27*
COc1ccc(Oc2c(OC)cc([N+](=O)[O-])c3ncccc23)cc1	7	5	-8	0	-3	-1
S=C(NCc1cccnc1)Nc1cc(Cl)cc(Cl)c1	30*	2	-2	16	-22	-15
COc1ccc(-c2nc3ccccc3nc2-c2ccc(OC)c(OC)c2)cc1OC	39*	-13	-1	8	-7	0
C[C@H](O)[C@@H]1C(=O)N2CCc3c([nH]c4ccccc34)[C@@H]2C[C@@H]1N(C)C(=O)NC1CCCCC1	3	0	-6	1	-1	2
OCCN(CC#CC(O)(c1ccccc1)c1ccccc1)CCO	7	-19	-9	1	-3	4
Cc1nnc(NC(=O)CCSc2ccc(Cl)cc2)s1	10	-1	-7	1	-7	8
Cc1cc(/C=N/NC(=O)c2ccc(O)cc2)c(C)n1CC(C)C	0	-1	-6	0	-1	10
CCCCNC(=O)C1(C)CCC(=O)N1CCCn1ccnc1 (stereo not drawn)	-6	3	1	0	3	-8
COc1cc2ccccc2nn1	9	0	-4	0	-6	-23
O=C(O)CCN1CC2([N+](=O)[O-])CC=C(OCCO)C([N+](=O)[O-])(C1)C2 (stereo not drawn)	8	-2	0	0	-4	0
SMILES	M5 antag	M5 ag	M4 antag	CHRM4 agonist	M5 PAM	CHRM4 PAM
CCCc1nc2sc3c(=O)n(N)cnc3c2c2c1CCCC2	-4	1	-8	1	21*	12
C[N+](C)(CCOc1ccccc1)Cc1ccccc1	7	-2	7	0	-5	-4
CC(O)(C#CCN1CCCCC1)c1ccccc1 (stereo not drawn)	7	-7	10	1	-13	-11
Cc1cccc(Nc2nc(-c3c(C)nc4ccccn34)cs2)c1	35*	2	31*	20	-21	-11
Cc1nc2ccc(Cl)cc2n1C	-7	-1	-9	0	3	3
C=Cc1cccc(NC(=O)COc2ccccc2)c1	10	-3	0	0	18*	18
COc1c(F)c(F)c(C(=O)Nc2ccccc2N2CCN(C(=O)C(C)C)CC2)c(F)c1F	27	2	-7	3	31*	2
CS(=O)(=O)N(CC(=O)N1CCCCCC1)c1ccccc1	8	-7	10	1	0	-3
COCc1c(C(=O)OCC(=O)NCCN2C(=O)CSC2=O)oc2ccccc12	-1	-1	-3	0	1	9
COc1ccccc1/C=C/C=NC1C(=O)N(c2ccccc2)[N+](C)=C1C (stereo not drawn)	7	-5	3	6	-2	-6
O=C(NNC1CC(=O)N(c2ccc(Br)cc2)C1=O)c1ccco1 (stereo not drawn)	5	-2	-4	5	-5	9
CCN1CCCC1CN(Cc1cc2c(C)cc(C)cc2[nH]c1=O)C(=O)NC1CCCCC1 (stereo not drawn)	-2	-6	36*	0	0	-9
CCN(CC)CCNC(=O)c1ccc(NC(=O)c2ccc(S(=O)(=O)N3CCCCCC3)cc2)cc1	8	-8	-7	0	-6	-4
CSc1cc(C)nc(N(C)C(C)=O)n1	7	1	-12	0	-5	19*
COc1cc(O)oc1C=Nc1ccc(Cl)cc1	0	-3	-17	1	-4	17*
COc1ccc(-c2csc(N(CCCN(C)C)C(=O)c3cccs3)n2)cc1	38*	-4	-2	9	-16	-14
